Measured values taken from ChEMBL document CHEMBL4038323, “Discovery and Kinetic Profiling of 7-Aryl-1,2,4-triazolo[4,3-a]pyridines: Positive Allosteric Modulators of the Metabotropic Glutamate Receptor 2” (J Med Chem, 2017).

Assays:
[1] = biological target: T1, Metabotropic glutamate receptor 2 (Homo sapiens, UniProt Q14416); test: Binding affinity to human metabotropic glutamate receptor 2 expressed in CHOK1 cell membranes by scintillation proximity assay
Target sequence in this assay (Q14416 whole entry): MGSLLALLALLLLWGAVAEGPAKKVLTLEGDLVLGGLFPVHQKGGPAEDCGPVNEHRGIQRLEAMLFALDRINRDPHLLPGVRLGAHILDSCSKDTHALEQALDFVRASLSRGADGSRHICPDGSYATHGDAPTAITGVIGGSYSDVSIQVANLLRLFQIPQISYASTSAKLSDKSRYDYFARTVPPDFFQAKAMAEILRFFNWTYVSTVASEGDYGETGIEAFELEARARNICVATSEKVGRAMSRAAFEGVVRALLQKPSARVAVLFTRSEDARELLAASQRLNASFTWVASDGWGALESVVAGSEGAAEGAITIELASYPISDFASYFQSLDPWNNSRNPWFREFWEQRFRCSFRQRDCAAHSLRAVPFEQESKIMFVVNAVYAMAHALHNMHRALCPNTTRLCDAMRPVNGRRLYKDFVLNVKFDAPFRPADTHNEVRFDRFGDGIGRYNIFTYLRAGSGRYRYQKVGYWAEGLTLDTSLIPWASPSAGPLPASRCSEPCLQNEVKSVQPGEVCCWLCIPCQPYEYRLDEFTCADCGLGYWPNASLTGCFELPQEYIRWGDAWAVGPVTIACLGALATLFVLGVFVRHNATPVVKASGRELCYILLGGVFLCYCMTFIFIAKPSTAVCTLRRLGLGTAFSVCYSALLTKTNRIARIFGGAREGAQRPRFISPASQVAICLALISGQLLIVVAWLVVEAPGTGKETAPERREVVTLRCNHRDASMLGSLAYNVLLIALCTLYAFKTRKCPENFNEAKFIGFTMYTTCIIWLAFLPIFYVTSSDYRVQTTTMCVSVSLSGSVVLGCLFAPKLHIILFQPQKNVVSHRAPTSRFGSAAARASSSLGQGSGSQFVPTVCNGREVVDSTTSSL

[2] = biological target: T1, Metabotropic glutamate receptor 2; test: Positive allosteric modulation of human metabotropic glutamate receptor 2 expressed in CHOK1 cell membranes assessed as increase in glutamate-induced [35S]GTPgammaS binding preincubated for 30 mins followed by [35S]GTPgammaS addition measured after 30 mins by Topcount scintillation counting method; type: functional
Target sequence in this assay (Q14416 whole entry): as above

[3] = biological target: T1, Metabotropic glutamate receptor 2; test: Displacement of [3H]JNJ-46281222 from human metabotropic glutamate receptor 2 expressed in CHOK1 cell membranes assessed as association rate constant measured every 30 sec for 120 mins by scintillation proximity assay
How it was run: (§1)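 For the SPA competition association, CHO-K1_hmGlu2 membranes (20 µg) were pre-coupled 30 min to WGA SPA beads, then mixed with 6 nM [3H]JNJ-46281222, competitor and 1 mM glutamate. Counts were read every 30 s for 120 min at 28°C.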
Target sequence in this assay (Q14416 19-872 limits assumed): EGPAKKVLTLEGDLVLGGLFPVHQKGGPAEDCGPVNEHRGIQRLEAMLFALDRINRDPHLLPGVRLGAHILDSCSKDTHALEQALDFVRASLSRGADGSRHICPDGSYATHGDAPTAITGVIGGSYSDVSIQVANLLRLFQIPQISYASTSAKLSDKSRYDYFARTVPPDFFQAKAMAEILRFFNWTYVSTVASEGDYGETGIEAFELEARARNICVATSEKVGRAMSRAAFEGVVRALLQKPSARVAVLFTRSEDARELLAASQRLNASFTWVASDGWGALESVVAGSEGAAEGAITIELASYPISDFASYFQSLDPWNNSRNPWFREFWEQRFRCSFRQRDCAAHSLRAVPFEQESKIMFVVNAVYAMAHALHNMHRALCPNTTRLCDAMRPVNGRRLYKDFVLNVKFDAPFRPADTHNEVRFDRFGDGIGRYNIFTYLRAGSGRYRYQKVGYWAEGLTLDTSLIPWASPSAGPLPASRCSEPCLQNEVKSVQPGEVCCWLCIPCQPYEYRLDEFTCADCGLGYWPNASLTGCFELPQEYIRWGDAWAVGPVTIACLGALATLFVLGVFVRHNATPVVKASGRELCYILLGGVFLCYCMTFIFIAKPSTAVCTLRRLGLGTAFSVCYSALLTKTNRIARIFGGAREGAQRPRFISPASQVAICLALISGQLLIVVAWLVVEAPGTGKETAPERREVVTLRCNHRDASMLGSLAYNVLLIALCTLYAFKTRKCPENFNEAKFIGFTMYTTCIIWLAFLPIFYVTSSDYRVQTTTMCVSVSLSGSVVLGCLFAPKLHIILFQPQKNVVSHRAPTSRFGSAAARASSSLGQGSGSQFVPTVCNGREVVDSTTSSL

[4] = biological target: T1, Metabotropic glutamate receptor 2; test: Displacement of [3H]-JNJ46281222 from human metabotropic glutamate receptor 2 expressed in CHOK1 cell membranes after 60 mins by microbeta counting analysis
Target sequence in this assay (Q14416 whole entry): as the sequence (Q14416 whole entry) above

[5] = biological target: T1, Metabotropic glutamate receptor 2; test: Displacement of [3H]JNJ-46281222 from human metabotropic glutamate receptor 2 expressed in CHOK1 cell membranes assessed as dissociation rate constant measured every 30 sec for 120 mins by scintillation proximity assay; how it was run: as §1
Target sequence in this assay (Q14416 19-872 limits assumed): as the sequence (Q14416 19-872 limits assumed) above

[6] = biological target: T1, Metabotropic glutamate receptor 2; test: Displacement of [3H]JNJ-46281222 from human metabotropic glutamate receptor 2 expressed in CHOK1 cell membranes assessed as residence time measured every 30 sec for 120 mins by scintillation proximity assay; how it was run: as §1
Target sequence in this assay (Q14416 19-872 limits assumed): as above

Row | Structure (SMILES) | Kd [1] [nM] | EC50 [2] [nM] | K [3] | Ki [4] [nM] | K [5] [min⁻¹] | TIME [6] [h]
1 | Cc1ccc(Oc2ccc(-c3ccn4c(CC5CC5)nnc4c3C(C)C)cc2F)c(C)n1 | 10.7 | 28.2 | 6.5 ×10⁶ /M/min | 25.1 | 0.07 | 0.237
2 | Fc1cc(-c2ccn3c(CC4CC4)nnc3c2Cl)ccc1Oc1ccnc(C2CC2)c1 | 42.7 | 87.1 | 1.7 ×10⁶ /M/min | 53.7 | 0.073 | 0.228
3 | O[C@H]1CC[C@H](Nc2ccc(-c3ccn4c(CC5CC5)nnc4c3Cl)cc2Cl)CC1 | 12.7 | 33.1 | 6.7 ×10⁶ /M/min | 3.02 | 0.084 | 0.197
4 | Cc1cc(Oc2ccc(-c3ccn4c(CC5CC5)nnc4c3C(F)(F)F)cc2F)ccn1 | 9.2 | 56.2 | 9.8 ×10⁶ /M/min | 7.08 | 0.09 | 0.185
5 | Cc1cc(Oc2ccc(-c3ccn4c(CC5CC5)nnc4c3Cl)cc2F)ccn1 | 37.6 | 251 | 2.6 ×10⁶ /M/min | 63.1 | 0.096 | 0.173
6 | CCOCc1nnc2c(Cl)c(-c3ccc(Oc4ccc(C)nc4C)c(F)c3)ccn12 | 25.2 | 74.1 | 3 ×10⁶ /M/min | 6.46 | 0.076 | 0.22
7 | CCOCc1nnc2c(C(F)(F)F)c(-c3ccc(Oc4ccc(C)nc4C)c(F)c3)ccn12 | 2.1 | 29.5 | 3.6 ×10⁷ /M/min | 11.7 | 0.075 | 0.223
8 | O[C@H]1CC[C@@H](Nc2ccc(-c3ccn4c(CC5CC5)nnc4c3C(F)(F)F)cc2Cl)CC1 | – | – | 5.7 ×10⁶ /M/min | – | 0.058 | 0.285
9 | COc1ccc(COc2ccc(-c3ccn4c(CC5CC5)nnc4c3C(F)(F)F)cc2)cn1 | 8.7 | 57.5 | 1.4 ×10⁷ /M/min | 8.71 | 0.125 | 0.133
10 | Clc1cc(-c2ccn3c(CC4CC4)nnc3c2Cl)ccc1NC1CCOCC1 | 19.5 | 148 | 7 ×10⁶ /M/min | 38.9 | 0.136 | 0.122
11 | Cc1ccc(Oc2ccc(-c3ccn4c(CC5CC5)nnc4c3C)cc2F)c(C)n1 | 10 | 77.6 | 8.6 ×10⁶ /M/min | 21.9 | 0.086 | 0.193
12 | Cc1ccc(Oc2ccc(-c3ccn4c(CC5CC5)nnc4c3C)cc2Cl)c(C)n1 | 17.4 | 17.4 | 5.5 ×10⁶ /M/min | 14.8 | 0.096 | 0.175
13 | FC(F)(F)c1c(-c2ccc(CNC3CCOCC3)c(Cl)c2)ccn2c(CC3CC3)nnc12 | 54 | 631 | 1.7 ×10⁶ /M/min | 61.7 | 0.091 | 0.183
14 | Cc1cc(-c2nc(CN3CCNCC3)no2)cc2c1C(=O)N(Cc1ccc(OC(F)(F)F)cc1)C2 | – | – | 2.1 ×10⁵ /M/min | – | 0.128 | 0.13
15 | Cc1ccc(Oc2ccc(-c3ccn4c(CC5CC5)nnc4c3C(F)(F)F)cc2Cl)c(C)n1 | 7.3 | 2.88 | 6.1 ×10⁶ /M/min | 1.51 | 0.044 | 0.378
16 | Cc1cc(Oc2ccc(-c3ccn4c(CC5CC5)nnc4c3C(F)(F)F)cc2F)cc(C)n1 | 11.5 | 64.6 | 8.3 ×10⁶ /M/min | 10 | 0.095 | 0.175
17 | O[C@H]1CC[C@H](Oc2ccc(-c3ccn4c(CC(F)(F)F)nnc4c3Cl)cc2Cl)CC1 | 16.6 | 158 | 8.3 ×10⁶ /M/min | 11.5 | 0.137 | 0.122
18 | COc1ccc(COc2ccc(-c3ccn4c(CC5CC5)nnc4c3C(F)(F)F)cc2F)cn1 | 16 | 40.7 | 1.1 ×10⁷ /M/min | 11.7 | 0.173 | 0.0967

Row | Structure (SMILES) | Kd [1] [nM] | EC50 [2] [nM] | K [3] | Ki [4] [nM] | K [5] [min⁻¹] | TIME [6] [h]
19 | Cc1ccc(Oc2ccc(-c3ccn4c(CC(F)(F)F)nnc4c3Cl)cc2F)c(C)n1 | 3.3 | 29.5 | 2.9 ×10⁷ /M/min | 7.94 | 0.096 | 0.175
20 | Cc1ccc(Oc2ccc(-c3ccn4c(CC5CC5)nnc4c3Cl)cc2F)c(C)n1 | 15.3 | 40.7 | 6.3 ×10⁶ /M/min | 1.95 | 0.097 | 0.172
21 | O[C@H]1CC[C@H](Oc2ccc(-c3ccn4c(CC5CC5)nnc4c3C(F)(F)F)cc2Cl)CC1 | 3 | 25.1 | 1.2 ×10⁷ /M/min | 1.91 | 0.036 | 0.468
22 | COc1ccc(CNc2ccc(-c3ccn4c(CC5CC5)nnc4c3C(F)(F)F)cc2)cn1 | 2 | 15.1 | 3.4 ×10⁷ /M/min | 3.16 | 0.069 | 0.243
23 | FC(F)(F)c1c(-c2ccc(NC3CC3)c(Cl)c2)ccn2c(CC3CC3)nnc12 | 1.2 | 7.76 | 7.7 ×10⁷ /M/min | 2.24 | 0.088 | 0.188
24 | O[C@H]1CC[C@H](Nc2ccc(-c3ccn4c(CC5CC5)nnc4c3C(F)(F)F)cc2Cl)CC1 | – | – | 1.1 ×10⁷ /M/min | – | 0.033 | 0.513
25 | CC(C)Nc1ccc(-c2ccn3c(CC4CC4)nnc3c2C(F)(F)F)cc1Cl | 3.4 | 17.4 | 3.6 ×10⁷ /M/min | 3.89 | 0.121 | 0.137
26 | Fc1cc(-c2ccn3c(CC4CC4)nnc3c2C(F)(F)F)ccc1NC1CC1 | 1.1 | 30.2 | 7.7 ×10⁷ /M/min | 3.63 | 0.086 | 0.198
27 | Clc1cc(-c2ccn3c(CC4CC4)nnc3c2Cl)ccc1NC1CC1 | 6.1 | 29.5 | 1.4 ×10⁷ /M/min | 6.76 | 0.084 | 0.198
28 | COc1ccc(CNc2ccc(-c3ccn4c(CC5CC5)nnc4c3C(F)(F)F)cc2F)cn1 | 2.9 | 5.89 | 1.5 ×10⁷ /M/min | 2.04 | 0.044 | 0.378
29 | Clc1cc(-c2ccn3c(CC4CC4)nnc3c2Cl)ccc1OC1CCOCC1 | 28.1 | 224 | 3.3 ×10⁶ /M/min | 22.9 | 0.092 | 0.182
30 | COc1ccc(CNc2ccc(-c3ccn4c(CC5CC5)nnc4c3Cl)cc2)cn1 | 15.6 | 151 | 6.2 ×10⁶ /M/min | 7.41 | 0.097 | 0.172
31 | CC(C)Nc1ccc(-c2ccn3c(CC4CC4)nnc3c2Cl)cc1F | 20.3 | 224 | 5 ×10⁶ /M/min | 61.7 | 0.101 | 0.165
32 | Cc1c(OCc2cccc(-c3ccc(C(=O)O)cc3)c2)cc2c(c1C)C(=O)C(C1CCCC1)C2 (stereo not drawn) | – | – | 4.6 ×10⁶ /M/min | – | 0.086 | 0.193
33 | CCc1cc(Oc2ccc(-c3ccn4c(CC5CC5)nnc4c3Cl)cc2F)ccn1 | 23.3 | 100 | 3 ×10⁶ /M/min | 18.6 | 0.069 | 0.24
34 | CC(C)Nc1ccc(-c2ccn3c(CC4CC4)nnc3c2C(F)(F)F)cc1F | 2.2 | 93.3 | 4.6 ×10⁷ /M/min | 8.91 | 0.1 | 0.167
35 | O[C@H]1CC[C@@H](Oc2ccc(-c3ccn4c(CC(F)(F)F)nnc4c3Cl)cc2Cl)CC1 | 8.1 | 97.7 | 6.9 ×10⁶ /M/min | 32.4 | 0.056 | 0.295
